Assay outcomes (PubChem BioAssay)
Shown are actives, neighbours in structure and some others; about 0.95% of the full set was active somewhere.
PvdQ inh = P. aeruginosa PvdQ acylase inhibitors, primary screen, biochemical, fluorescence, plate reader and imaging, single point; PvdQ acylase [Pseudomonas aeruginosa LESB58]; purified PvdQ acylase; inhibition, % at 10 µM; 340,000 tested, 0.063% active; in the data active = inhibition above about 30%, passing the limit was not always enough;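 also: 0% = vehicle neutral wells and 100% = reference inhibitor wells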
CAL PDZ FP-1 = CAL PDZ peptide-binding inhibitors, primary screen, biochemical, fluorescence polarization, Cer-tagged CAL PDZ, HTS. Golgi-associated PDZ and coiled-coil motif-containing protein (Homo sapiens), Q9HD26. purified CAL PDZ, TMR-peptide fluorescence polarization, 1 h. inhibition, % at 20 µM. 330,000 tested, 0.02% active;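 active = highest replicate inhibition of at least 40%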;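 also: plate controls were DMSO neutral control wells for no effect and unlabeled competitor peptide control wells for full effect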
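Material: tagged CAL PDZ protein CerCALP, purified; buffer or medium: sodium phosphate/NaCl buffer pH 7.4 with TCEP, IgG, Thesit; also added: fluorescent TMR peptide probe; schedule: 1 h incubation at room temperature before polarization reading; technique: fluorescence polarization from S- and P-plane intensities, G-factor corrected; control set: unlabelled peptide and DMSO controls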
miR-122 sensor = miR-122 Renilla sensor signal increase in Huh7, primary screen, miR-122 inhibitor project, cell-based, single point, plate reader; 340,000 tested, 0.3% active; activation (reporter increase), % at 12.5 µM; Huh7 miR-122 Renilla luciferase sensor, 48 h; neutral wells = 0, positive control = 100;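 active = mean replicate activation score at least 90 and every replicate individually at or above 90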;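 also: higher luciferase means less miR-122 activity so hits act as miR-122 inhibitors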
CAL PDZ FP-2 = untagged CAL PDZ binding inhibitors, primary screen, biochemical, fluorescence polarization, HTS; Golgi-associated PDZ and coiled-coil motif-containing protein (Homo sapiens), Q9HD26; purified CAL PDZ, TMR-peptide fluorescence polarization, 1 h; inhibition, % at 24.9 µM; 300,000 tested, 0.92% active; AID 602252, 2012;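 active = mean inhibition of at least 30% with at least half of replicates also reaching 30%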;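 also: 0% = DMSO neutral control and 100% = excess unlabeled competitor peptide PRC23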
Starred values were filed as active, the others as inactive; nt = not tested or not shown; + = active, no number; [ ] = dose if it differs, or a comment.

SMILES	PvdQ inh	CAL PDZ FP-1	miR-122 sensor	CAL PDZ FP-2
COc1cc(S(=O)(=O)NC2CC(C)(C)NC(C)(C)C2)c(OC)cc1Cl	-4.7	0.2	2.0	-0.1
O=C(Cc1csc(Nc2nc(=S)[nH]c3ccccc23)n1)N1CCN(c2cccc(Cl)c2)CC1	-1.4	-1.1	5.5	54.5*
CC1(C)CC(=O)N(c2ccc(Cl)cc2Cl)C(=O)C1	-10.4	0.5	-5.6	61.0*
O=C(NNC(=O)c1cccnc1)Nc1ccc(Cl)c(Cl)c1	-5.4	-5.5	-2.3	-2.4
C[C@H](CO)N1C[C@H](C)[C@@H](CN(C)Cc2ccc(C(=O)Nc3ccccc3N)cc2)Oc2c(NC(=O)Nc3ccccc3)cccc2C1=O	nt	nt	97.4*[16.7 µM]	nt
COc1ccccc1/C=C/CN1CCCC(CO)(Cc2cccc(Cl)c2)C1 (stereo not given)	-0.9	-3.5	-5.0	2.4
CCOC(=O)Cc1csc(SCC(=O)Nc2ccc3[nH]c(=O)[nH]c3c2)n1	-8.1	-0.1	-6.8	-4.9
COc1cc(C2C=C(c3cccs3)Nc3ncnn32)cc(OC)c1OC (stereo not given)	-0.6	1.1	nt	33.2*
COc1ccc(OC)c(S(=O)(=O)Nc2ccc3oc4c(c3c2)C(=O)CCC4)c1	-5.5	-3.6	165.3*	-3.9
Cc1ccc(NC(=O)Cn2ccsc2=N)cc1S(=O)(=O)N(C)C	-12.8	-1.0	nt	nt
CCCCCOc1ccc(C(=O)Nc2ccc(N3CCOCC3)cc2N2CCOCC2)cc1	-10.7	-1.1	-2.8	44.6*
COC(=O)c1ccccc1-c1c2ccc(=N)cc-2oc2cc(N)ccc12	-9.4	108.8*	0.9	nt
Cn1ncc2c(N)nc(NCCO)nc21	4.6	-0.1	1.3	3.6
Cc1c(NS(=O)(=O)c2ccc(S(=O)(=O)c3ccccc3)s2)c(=O)n(-c2ccccc2)n1C	-15.7	-0.1	nt	50.4*
CN(C)/N=C/C=C1\CCC/C(=C/c2cccs2)C1=O	0.6	-6.5	-11.5	17.0
COc1cc(S(=O)(=O)NC2CCCC2)c(OC)cc1Cl	-11.6	-0.6	293.1*	-6.6
Cc1ccc(N2C(=O)c3ccccc3C2=O)cc1	-8.5	-0.9	5.2	-3.8
CN(C)C(=O)CN1c2cccc3cccc(c23)S1(=O)=O	-15.6	-0.7	-7.6	30.9*
CCS(=O)(=O)Nc1cc(OC)c(OC)cc1Cc1nccc2cc(OC)c(OC)cc12	-9.5	-0.9	-10.1	65.0*
COc1ccc(NC(=O)CN2CCN(c3ccccn3)CC2)cc1Cl	-9.3	nt	6.0	-6.9
CCOC(=O)/C(C#N)=C/c1ccc(SC)cc1	44.8*	-4.0	nt	-2.7
O=C(COC(=O)CNC(=O)c1ccccc1Cl)NC1CC1	-8.5	1.3	-7.8	39.1*
O=C(NCc1ccncc1)/C(=N/O)c1ccccc1	-16.8	-0.6	-4.4	-2.0
COC(=O)c1cc(-c2ccc(Br)cc2)on1	92.4*	0.4	nt	-7.7
O=C(COc1cccc(Cl)c1)Nc1ccc2c(c1)CCC2	-11.9	-1.2	1.1	-4.7
SMILES	PvdQ inh	CAL PDZ FP-1	miR-122 sensor	CAL PDZ FP-2
Cc1ccc(-n2c(C)nc3ccsc3c2=O)cc1	3.2	-0.7	0.2	nt
CCSc1ccc(-c2nn(-c3ccccc3)cc2/C=C(/C#N)C(=O)NC)cc1	-11.7	-0.4	23.5	nt
Cc1cc2nc(SC(C)C(=O)O)[nH]c2cc1C (stereo not given)	-15.1	-2.7	-8.8	+
CCC(C)c1ccccc1NC(=O)COC(=O)CCc1cc(OC)c(OC)c(OC)c1 (stereo not given)	-12.2	-0.7	nt	83.2*
CC1(C)CC2(CCCN(CC(O)(c3ccccc3)c3ccccc3)C2)CCO1 (stereo not given)	-11.1	-0.4	-12.9	86.3*
CCn1c(=S)sc2c(=O)n(-c3ccccc3)c(=S)[nH]c21	0.8	-0.5	nt	-2.1
COc1ccc(OC)c(S(=O)(=O)Nc2cc(OC)c(Cl)cc2OC)c1	5.7	-1.9	66.8	0.0
C[C@H]1CN([C@@H](C)CO)C(=O)c2cc(N(C)C)ccc2O[C@H]1CN(C)Cc1ccc(C(=O)Nc2ccccc2N)cc1	nt	nt	119.5*[16.7 µM]	nt
CN(C(=O)COC(=O)c1ccc(S(=O)(=O)N2CCOCC2)cc1)c1ccccc1	-10.0	-0.2	3.9	44.8*
CCOC(=O)/C(C#N)=C/c1ccc(OC)c(OC)c1	-11.0	-2.1	-1.0	0.1
C=CCn1cnnc1SCC(=O)NCC1COc2ccccc2O1 (stereo not given)	4.9	-2.4	nt	-2.8
